Paper PMC12377214 (RSC Advances, 2025)
Where “and” joins values, the source holds several entries; their conditions need not be identical. Equal entries are not always repeated.

Columns and labels:
A498 (kidney carcinoma) = experiment: Antiproliferative SRB assay, A-498; assay type: cell-based, human; conditions: for IC50: Homo sapiens, A498, 72 h, read-out: pIC50 A-498 (converted); for Selectivity index (SI) A498: IC50 BALB/3T3 / IC50 A498
[1] = test system: HepG-2 (hepatocellular carcinoma); experiment: Antiproliferative SRB assay, HepG2; assay type: cell-based, human; conditions: for IC50: Homo sapiens, HepG2, 72 h, read-out: pIC50 HepG2 (converted); for Selectivity index (SI) HepG2: IC50 BALB/3T3 / IC50 HepG2
[2] = test system: MDA-MB-231 (breast adenocarcinoma); experiment: Antiproliferative SRB assay, MDA-MB-231; assay type: cell-based, human; conditions: for IC50: Homo sapiens, MDA-MB-231, 72 h, read-out: pIC50 MDA-MB-231 (converted); for Selectivity index (SI) MDA-MB-231: IC50 BALB/3T3 / IC50 MDA-MB-231
CDK6/Cyclin D3 = CDK6/Cyclin D3 (Homo sapiens, UniProt Q00534); experiment: In vitro CDK6 inhibitory assay; assay type: biochemical
VEGFR-2 = VEGFR-2 (Homo sapiens, UniProt P35968); experiment: In vitro VEGFR-2 kinase inhibitory assay; assay type: biochemical
xanthine oxidase (XO) [3] = target: T1, xanthine oxidase (XO) (Homo sapiens, UniProt P47989); experiment: Xanthine oxidase inhibition assay; assay type: biochemical
MV4-11 cell line [4] = experiment: Antiproliferative MTT assay, MV4-11; assay type: cell-based; conditions: Homo sapiens, MV4-11, read-out: Anti-proliferative IC50 MV4-11
In short: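 MV4-11 cells grown in RPMI 1640 with stable glutamine, 10% FBS, 1.0 mM sodium pyruvate and penicillin/streptomycin at 37 °C, 5% CO2. Seeded at 2000 cells/well, then treated after 24 h with test compound (DMSO stock of 10 mg mL−1 diluted in medium; 0.1–100 μg mL−1) for 72 h. MTT added for 4 h, formazan dissolved in DMF, A570 read. IC50 calculated.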

MV4-11 cell line [5] = experiment: Cell cycle analysis; assay type: cell-based; conditions: for Cell percentage SubG1: control 7.12 ± 0.569; for Cell percentage G2/M: control 20.98 ± 0.614; for Cell percentage S: control 24.54 ± 2.475; for Cell percentage G0/G1: control 45.40 ± 3.051
xanthine oxidase (XO) [6] = target: T1, xanthine oxidase (XO); experiment: Kinetics of xanthine oxidase inhibition; assay type: biochemical; conditions: for V max: XO alone 2.25 / 2.21; for K m: XO alone Km 40
MV4-11 cell line [7] = conditions: MV4-11 cancer cell line; cited from earlier work

Chain of CDK6/Cyclin D3 (Q00534 whole entry): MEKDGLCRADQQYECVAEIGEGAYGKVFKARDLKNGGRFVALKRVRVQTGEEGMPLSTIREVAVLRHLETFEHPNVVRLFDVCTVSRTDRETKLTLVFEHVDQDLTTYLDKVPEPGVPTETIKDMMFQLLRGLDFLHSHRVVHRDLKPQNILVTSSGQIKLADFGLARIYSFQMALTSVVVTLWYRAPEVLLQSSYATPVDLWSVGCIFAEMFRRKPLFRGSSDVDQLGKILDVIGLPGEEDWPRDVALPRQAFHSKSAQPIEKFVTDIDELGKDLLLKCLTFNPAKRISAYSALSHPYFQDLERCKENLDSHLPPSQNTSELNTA
Chain of CDK6/Cyclin D3 (P30281 whole entry partner): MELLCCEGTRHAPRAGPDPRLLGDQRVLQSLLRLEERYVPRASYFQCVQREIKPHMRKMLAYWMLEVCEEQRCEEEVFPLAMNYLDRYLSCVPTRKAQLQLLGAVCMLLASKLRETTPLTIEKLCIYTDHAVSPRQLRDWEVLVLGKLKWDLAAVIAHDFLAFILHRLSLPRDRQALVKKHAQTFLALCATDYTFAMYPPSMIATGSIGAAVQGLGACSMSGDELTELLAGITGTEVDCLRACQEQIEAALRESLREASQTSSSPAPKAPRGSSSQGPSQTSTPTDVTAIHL
Chain of VEGFR-2 (P35968 20-1356): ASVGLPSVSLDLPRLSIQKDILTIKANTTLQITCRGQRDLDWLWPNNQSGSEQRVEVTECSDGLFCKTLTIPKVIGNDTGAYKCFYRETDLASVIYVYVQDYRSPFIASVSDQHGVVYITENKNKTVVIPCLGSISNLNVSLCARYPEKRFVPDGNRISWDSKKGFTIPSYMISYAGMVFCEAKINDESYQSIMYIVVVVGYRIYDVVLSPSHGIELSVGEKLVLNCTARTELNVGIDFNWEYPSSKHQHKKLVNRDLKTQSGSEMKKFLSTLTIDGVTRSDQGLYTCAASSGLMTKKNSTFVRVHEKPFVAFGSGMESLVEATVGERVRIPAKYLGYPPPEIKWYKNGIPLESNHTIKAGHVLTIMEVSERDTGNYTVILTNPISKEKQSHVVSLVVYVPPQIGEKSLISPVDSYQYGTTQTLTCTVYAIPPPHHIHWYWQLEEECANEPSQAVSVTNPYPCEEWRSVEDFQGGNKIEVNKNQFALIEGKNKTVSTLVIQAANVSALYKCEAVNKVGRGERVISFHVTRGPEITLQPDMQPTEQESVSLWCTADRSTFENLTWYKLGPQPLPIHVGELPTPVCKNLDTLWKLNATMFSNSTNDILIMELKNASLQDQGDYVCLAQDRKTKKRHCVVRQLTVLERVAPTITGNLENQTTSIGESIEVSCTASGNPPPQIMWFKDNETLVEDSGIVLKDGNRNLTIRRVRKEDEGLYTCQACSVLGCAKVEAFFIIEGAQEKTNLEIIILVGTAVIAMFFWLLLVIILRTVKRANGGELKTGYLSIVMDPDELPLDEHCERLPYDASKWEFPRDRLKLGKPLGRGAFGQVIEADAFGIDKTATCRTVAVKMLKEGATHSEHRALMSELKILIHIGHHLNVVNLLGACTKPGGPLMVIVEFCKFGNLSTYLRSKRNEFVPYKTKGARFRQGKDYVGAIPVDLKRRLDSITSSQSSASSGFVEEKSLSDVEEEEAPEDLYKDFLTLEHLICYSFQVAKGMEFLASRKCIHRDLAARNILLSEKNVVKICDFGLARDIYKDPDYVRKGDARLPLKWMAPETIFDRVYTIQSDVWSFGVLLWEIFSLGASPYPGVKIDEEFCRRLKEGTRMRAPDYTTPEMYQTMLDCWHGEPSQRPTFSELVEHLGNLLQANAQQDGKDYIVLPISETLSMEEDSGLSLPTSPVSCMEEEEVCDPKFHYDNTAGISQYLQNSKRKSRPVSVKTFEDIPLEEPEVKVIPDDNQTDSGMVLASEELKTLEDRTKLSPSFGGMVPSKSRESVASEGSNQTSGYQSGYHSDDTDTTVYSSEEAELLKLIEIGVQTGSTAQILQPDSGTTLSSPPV
T1 sequence (P47989 whole entry, species assumed): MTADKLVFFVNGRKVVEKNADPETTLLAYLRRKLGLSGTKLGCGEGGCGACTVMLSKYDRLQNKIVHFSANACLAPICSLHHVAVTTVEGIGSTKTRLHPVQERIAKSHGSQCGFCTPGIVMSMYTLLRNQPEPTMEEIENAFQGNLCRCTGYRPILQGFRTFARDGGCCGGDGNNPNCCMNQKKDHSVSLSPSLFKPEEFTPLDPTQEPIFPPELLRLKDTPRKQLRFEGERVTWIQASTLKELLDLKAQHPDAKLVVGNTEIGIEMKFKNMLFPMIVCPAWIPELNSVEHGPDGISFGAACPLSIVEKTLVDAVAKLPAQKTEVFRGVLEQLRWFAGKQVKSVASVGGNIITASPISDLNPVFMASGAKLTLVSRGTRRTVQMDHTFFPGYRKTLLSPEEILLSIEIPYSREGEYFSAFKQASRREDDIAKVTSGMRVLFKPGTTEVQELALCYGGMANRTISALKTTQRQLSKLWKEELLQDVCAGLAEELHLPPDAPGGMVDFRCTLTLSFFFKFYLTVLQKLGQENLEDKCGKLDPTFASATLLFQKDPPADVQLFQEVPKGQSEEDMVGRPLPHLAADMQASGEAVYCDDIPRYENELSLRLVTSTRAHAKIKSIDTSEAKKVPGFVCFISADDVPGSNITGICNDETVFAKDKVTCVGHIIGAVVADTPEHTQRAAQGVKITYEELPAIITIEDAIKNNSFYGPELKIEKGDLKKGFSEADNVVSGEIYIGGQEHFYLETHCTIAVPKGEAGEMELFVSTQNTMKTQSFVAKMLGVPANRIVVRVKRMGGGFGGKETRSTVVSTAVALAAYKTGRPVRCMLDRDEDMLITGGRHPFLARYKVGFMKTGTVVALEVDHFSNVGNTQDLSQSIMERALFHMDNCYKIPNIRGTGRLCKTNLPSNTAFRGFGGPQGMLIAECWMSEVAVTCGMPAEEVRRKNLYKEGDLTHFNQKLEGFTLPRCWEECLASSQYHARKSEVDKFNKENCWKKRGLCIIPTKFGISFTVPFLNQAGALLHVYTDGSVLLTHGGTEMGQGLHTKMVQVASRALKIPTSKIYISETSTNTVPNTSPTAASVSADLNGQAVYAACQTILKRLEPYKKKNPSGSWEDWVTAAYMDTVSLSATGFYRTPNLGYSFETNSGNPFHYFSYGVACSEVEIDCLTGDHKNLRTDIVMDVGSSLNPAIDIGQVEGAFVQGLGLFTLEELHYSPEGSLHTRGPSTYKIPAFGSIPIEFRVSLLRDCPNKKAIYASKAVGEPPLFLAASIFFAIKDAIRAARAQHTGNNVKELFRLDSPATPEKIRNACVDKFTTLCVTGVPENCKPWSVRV

Work on `O=C1C(=O)N(CCn2ncc3c(=O)[nH]cnc32)c2ccccc21` [6a, 1-[2-(1,5-Dihydro-4-oxopyrazolo[3,4-d]pyrimidin-1-yl)ethyl] indole-2,3-dione] yielded an IC50 (A498 (kidney carcinoma)) of 58.9 µM, an IC50 [1] of 151 µM and an IC50 [2] of 91.2 µM. The IC50 (CDK6/Cyclin D3) was 0.603 µM, the IC50 (VEGFR-2) was 0.309 µM and the IC50 (xanthine oxidase (XO) [3]) was 43.7 ± 5.51 µM.

With `O=C1C(=O)N(CCn2ncc3c(=O)[nH]cnc32)c2ccc(Cl)cc21` [6b, 5-Chloro-1-[2-(1,5-dihydro-4-oxopyrazolo[3,4-d]pyrimidin-1-yl)ethyl]indole-2,3-dione] the IC50 (A498 (kidney carcinoma)) was 16.2 µM, the “Selectivity index (SI) A498” value (A498 (kidney carcinoma)) was 2.03 and the IC50 [1] was 15.1 µM. The “Selectivity index (SI) HepG2” value [1] was 2.15, the IC50 [2] was 13.2 µM and the “Selectivity index (SI) MDA-MB-231” value [2] was 2.49. The IC50 (MV4-11 cell line [4]) was 5.85 µM, the “Cell percentage SubG1” value (MV4-11 cell line [5]; MV4-11, 1 μg mL^−1) was 3.48 ± 1.178% and the “Cell percentage G2/M” value (MV4-11 cell line [5]; MV4-11, 1 μg mL^−1) was 17.67 ± 1.285%. The “Cell percentage S” value (MV4-11 cell line [5]; MV4-11, 1 μg mL^−1) was 27.15 ± 3.651% and the “Cell percentage G0/G1” value (MV4-11 cell line [5]; MV4-11, 1 μg mL^−1) was 50.37 ± 4.619%.

Work on `COc1ccc2c(c1)C(=O)C(=O)N2CCn1ncc2c(=O)[nH]cnc21` [6c, 1-[2-(1,5-Dihydro-4-oxopyrazolo[3,4-d]pyrimidin-1-yl)ethyl]5-methoxyindole-2,3-dione] yielded an IC50 (A498 (kidney carcinoma)) of 30.2 µM, an IC50 [1] of 93.3 µM and an IC50 [2] of 47.9 µM.

Compound `O=C1C(=O)N(CCn2ncc3c(=O)[nH]cnc32)c2ccc(F)cc21` [6d, 5-Fluoro-1-[(2-(1,5-dihydro-4-oxopyrazolo[3,4-d]pyrimidin-1-yl)ethyl)]indole-2,3-dione] has an IC50 (A498 (kidney carcinoma)) of 38.9 µM, an IC50 [1] of 61.7 µM and an IC50 [2] of 47.9 µM.

`Nc1ncnc2c1ncn2CCN1C(=O)C(=O)c2ccccc21` [7a, 1-[2-(6-Amino-9H-purin-9-yl)ethyl]-2,3-dihydro-1H-indole-2,3-dione] gave an IC50 [2] of 209 µM.

With `Nc1ncnc2c1ncn2CCN1C(=O)C(=O)c2cc(Cl)ccc21` [7b, 1-[2-(6-Amino-9H-purin-9-yl)ethyl]-5-chloro-2,3-dihydro-1H-indole-2,3-dione] the IC50 (A498 (kidney carcinoma)) was 52.5 µM, the “Selectivity index (SI) A498” value (A498 (kidney carcinoma)) was 1.37 and the IC50 [1] was 6.03 µM. For the same compound, the “Selectivity index (SI) HepG2” value [1] was 11.89, the IC50 [2] was 19.5 µM and the “Selectivity index (SI) MDA-MB-231” value [2] was 3.64. The IC50 (MV4-11 cell line [4]) was 11.8 µM, the “Increase in S phase relative to control” value (MV4-11 cell line [5]; MV4-11, 10 μg mL^−1, p < 0.05) was 1.49 fold and the “Cell percentage SubG1” value (MV4-11 cell line [5]; MV4-11, 10 μg mL^−1) was 6.15 ± 2.74% and 6.15 ± 2.739%. The “Cell percentage G2/M” value (MV4-11 cell line [5]; MV4-11, 10 μg mL^−1) was 13.32 ± 2.763%, the “Cell percentage S” value (MV4-11 cell line [5]; MV4-11, 10 μg mL^−1) was 36.66 ± 4.326% and the “Cell percentage G0/G1” value (MV4-11 cell line [5]; MV4-11, 10 μg mL^−1) was 44.36 ± 4.193%. For the same compound, the IC50 (CDK6/Cyclin D3) was 1.51 µM, the IC50 (VEGFR-2) was 0.513 µM and the IC50 (xanthine oxidase (XO) [3]) was 66.1 µM.

Compound `COc1ccc2c(c1)C(=O)C(=O)N2CCn1cnc2c(N)ncnc21` [7c, 1-[2-(6-Amino-9H-purin-9-yl)ethyl]-2,3-dihydro-5-methoxy-1H-indole-2,3-dione] has an IC50 (A498 (kidney carcinoma)) of 182 µM, an IC50 [1] of 77.6 µM and an IC50 [2] of 135 µM.

In the case of `Nc1ncnc2c1ncn2CCN1C(=O)C(=O)c2cc(F)ccc21` [7d, 1-[2-(6-Amino-9H-purin-9-yl)ethyl]-2,3-dihydro-5-fluoro-1H-indole-2,3-dione], the IC50 (A498 (kidney carcinoma)) is reported as 166 µM, the IC50 [1] is reported as 17.4 µM and the IC50 [2] is reported as 83.2 µM.

In the case of `NC(=S)N/N=C1\C(=O)N(CCn2ncc3c(=O)[nH]cnc32)c2ccc(Cl)cc21` [8b, (2Z)-2-{5-Chloro-2-oxo-1-[2-(4-oxo-1,5-dihydropyrazolo[3,4-d]pyrimidin-1-yl)ethyl]-1,2-dihydro-3H-indol-3-ylidene}hydrazine-1-carbothioamide], the IC50 (A498 (kidney carcinoma)) is reported as 14.1 µM, the “Selectivity index (SI) A498” value (A498 (kidney carcinoma)) is reported as 2.45 and the IC50 [1] is reported as 13.2 µM. The “Selectivity index (SI) HepG2” value [1] was 2.60, the IC50 [2] was 53.7 µM and the “Selectivity index (SI) MDA-MB-231” value [2] was 0.63. For the same compound, the IC50 (CDK6/Cyclin D3) was 0.0676 µM, the IC50 (VEGFR-2) was 0.0708 µM and the IC50 (xanthine oxidase (XO) [3]) was 21.9 µM.

Compound `NC(=S)N/N=C1\C(=O)N(CCn2ncc3c(=O)[nH]cnc32)c2ccc(F)cc21` [8d, (2Z)-2-{5-Fluoro-2-oxo-1-[2-(4-oxo-1,5-dihydropyrazolo[3,4-d]pyrimidin-1-yl)ethyl]-1,2-dihydro-3H-indol-3-ylidene}hydrazine-1-carbothioamide] has an IC50 (A498 (kidney carcinoma)) of 105 µM and an IC50 [1] of 25.1 µM.

`NC(=S)N/N=C1\C(=O)N(CCn2cnc3c(N)ncnc32)c2ccc(F)cc21` [9d, (2Z)-2-{5-Fluoro-2-oxo-1-[2-(6-aminopurine-9-yl)ethyl]-1,2-dihydro-3H-indol-3-ylidene}hydrazine-1-carbothioamide] gave an IC50 [1] of 56.2 µM.

In the case of `Oc1ncnc2[nH]ncc12` [Allopurinol], the “Type of XO inhibition” value (xanthine oxidase (XO) [6]; Lineweaver–Burk plot) is reported as “mixed”, the V max (xanthine oxidase (XO) [6]; inhibitor 0.1 μM) is reported as 1.51 and the K m (xanthine oxidase (XO) [6]; inhibitor 0.1 μM) is reported as 50. The V max (xanthine oxidase (XO) [6]; inhibitor 1 μM) was 1.33, the K m (xanthine oxidase (XO) [6]; inhibitor 1 μM) was 64 and the V max (xanthine oxidase (XO) [6]; inhibitor 10 μM) was 0.55. For the same compound, the K m (xanthine oxidase (XO) [6]; inhibitor 10 μM) was 51.

In the case of `CC(=O)c1c(C)c2cnc(Nc3ccc(N4CCNCC4)cn3)nc2n(C2CCCC2)c1=O` [Palbociclib], the “Cell cycle arrest phase” value (MV4-11 cell line [7]) is given as “cell cycle arrest at the G1 phase”.

With `CNC(=O)c1cc(Oc2ccc(NC(=O)Nc3ccc(Cl)c(C(F)(F)F)c3)cc2)ccn1` [Sorafenib, reference compound] the IC50 (A498 (kidney carcinoma)) was 63.1 µM, the IC50 [1] was 44.7 µM and the IC50 [2] was 81.3 µM.
